According to ChEMBL document CHEMBL1130075, “(2-Methyl-5-(methylsulfonyl)benzoyl)guanidine Na+/H+ antiporter inhibitors” (J Med Chem, 1997):

Target: Sodium/hydrogen exchanger (Oryctolagus cuniculus, UniProt P23791+P50482+P26432)
Test: Inhibition of 5-N-(ethyl isopropyl)-amiloride[EIPA]-sensitive Na+ uptake into acidified rabbit erythrocytes.
Assay type: functional
Outline: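 Rabbit blood (heparinized) red cells, washed, acidified in pH 6.2 KCl buffer with ouabain, 10 min 37 °C; internal pH clamped with 200 μM DIDS and 1 mM acetazolamide, 30 min 37 °C. Uptake 5 min at 37 °C in pH 8.0 buffer with 10 mM NaCl plus ²²Na tracer, 1% DMSO. Triplicates; counts with 10 μM EIPA subtracted; IC50 by nonlinear fit.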

Row | Compound | IC50
1 | CCCSc1cc(C)c(C(=O)N=C(N)N)cc1S(C)(=O)=O | 6.8 nM
2 | CS(=O)(=O)c1cc(C(=O)N=C(N)N)ccc1-n1cccn1 | 160 nM
3 | CS(=O)(=O)c1cc(C(=O)N=C(N)N)ccc1C(F)(F)F | 140 nM
4 | CC(C)c1ccc(C(=O)N=C(N)N)cc1S(C)(=O)=O [CARIPORIDE] | 26 nM
5 | Cc1cc(-n2cccc2)c(S(C)(=O)=O)cc1C(=O)N=C(N)N [ENIPORIDE] | 8 nM
